# WT yeast gro inh = growth inhibition of WT yeast, mitochondrial fusion screen. mitochondrial fusion phenotypic screen, WT strain. inhibition, % at 10 µM. 2.1% of 190,000 active; in the data active = inhibition above about 58%; tested in S. cerevisiae
# Lmaj promast = Leishmania major promastigote growth inhibition. Leishmania major promastigotes, resazurin fluorescence viability. inhibition, % at 10 µM. 9% of 200,000 active. AID 1063; in the data active = inhibition above about 50%;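 note: promastigotes grown with compound for 44 hours at 28 °C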
# ABCB1 inh = inhibitors of human ABCB1 transporter, ABCG2 counter-screen; P08183; CCRF-Adr cells, JC-1 efflux, flow cytometry; inhibition, % at 6.6 µM; 0.067% of 190,000 active; in the data active = inhibition above about 40%;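 note: higher value means more JC-1 retained so stronger ABCB1 efflux block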
# Target sequence (P08183 whole entry, looked up): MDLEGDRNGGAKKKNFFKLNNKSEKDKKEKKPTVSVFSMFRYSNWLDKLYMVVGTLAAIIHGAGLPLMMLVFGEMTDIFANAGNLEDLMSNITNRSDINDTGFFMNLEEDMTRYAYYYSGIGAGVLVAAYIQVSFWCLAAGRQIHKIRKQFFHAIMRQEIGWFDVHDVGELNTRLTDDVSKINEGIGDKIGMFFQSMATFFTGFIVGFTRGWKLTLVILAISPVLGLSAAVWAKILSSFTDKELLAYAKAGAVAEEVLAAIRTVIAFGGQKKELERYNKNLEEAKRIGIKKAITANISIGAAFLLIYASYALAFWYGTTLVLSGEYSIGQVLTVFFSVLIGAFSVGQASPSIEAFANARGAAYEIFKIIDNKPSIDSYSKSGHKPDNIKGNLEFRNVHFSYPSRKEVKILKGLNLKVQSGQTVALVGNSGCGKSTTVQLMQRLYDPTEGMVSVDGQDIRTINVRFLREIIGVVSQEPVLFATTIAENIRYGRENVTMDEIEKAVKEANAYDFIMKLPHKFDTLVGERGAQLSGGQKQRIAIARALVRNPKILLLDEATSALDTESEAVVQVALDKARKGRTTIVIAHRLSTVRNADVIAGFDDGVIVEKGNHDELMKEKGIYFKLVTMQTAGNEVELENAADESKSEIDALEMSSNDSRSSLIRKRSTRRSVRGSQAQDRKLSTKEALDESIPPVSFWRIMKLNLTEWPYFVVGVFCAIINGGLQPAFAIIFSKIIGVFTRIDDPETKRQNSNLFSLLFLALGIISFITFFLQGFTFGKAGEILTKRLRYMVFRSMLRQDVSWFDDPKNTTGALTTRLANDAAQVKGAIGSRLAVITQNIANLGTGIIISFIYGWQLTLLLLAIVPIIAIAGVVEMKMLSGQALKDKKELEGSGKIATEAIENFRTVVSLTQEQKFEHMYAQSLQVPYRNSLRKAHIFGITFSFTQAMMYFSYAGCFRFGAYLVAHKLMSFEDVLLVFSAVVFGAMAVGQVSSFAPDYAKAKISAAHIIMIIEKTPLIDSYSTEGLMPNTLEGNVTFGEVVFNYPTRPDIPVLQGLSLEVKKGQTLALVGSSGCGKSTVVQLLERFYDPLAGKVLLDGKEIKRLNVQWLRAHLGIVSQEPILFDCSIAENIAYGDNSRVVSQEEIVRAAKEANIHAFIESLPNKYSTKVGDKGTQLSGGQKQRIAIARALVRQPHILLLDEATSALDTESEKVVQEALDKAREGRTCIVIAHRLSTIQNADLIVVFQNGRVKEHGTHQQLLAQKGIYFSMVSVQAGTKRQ
# ABCG2 inh = blocks JC-1 efflux by human ABCG2 transporter | AID 1325 | 0.1% of 190,000 active | inhibition, % at 6.6 µM | Q9UNQ0 | IgMXP3 cells, flow cytometry;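 active = inhibition above 80%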
#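 Test system: IgMXP3 (ABCG2) plus far-red-tagged CCRF-Adr (ABCB1) cells / Amount: 3 million cells/mL in well / Reagent: JC-1 transporter substrate / Timing: 10 min compound exposure, 25 °C / Signal: flow cytometry, 530 nm JC-1 signal / Read-out: percent efflux inhibition, scaled nicardipine 100% to DMSO 0% / Benchmarks: nicardipine as high control, DMSO as low control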
# RAM network inh = blocks the yeast RAM network. AID 868. S. cerevisiae dse1pr::URA3 reporter, 5-FOA growth OD615, 2 d; analog-sensitive cbk1-as2 kinase mutant strain. inhibition, % at 50 µM. 1.8% of 190,000 active;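 active = inhibition above a set limit, 3 SD over mean compound inhibition, cut at about 8.4% in these data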;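 note: inhibition rescues growth on 5-FOA so higher OD means more RAM inhibition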
# Numbers stand for hits; – = inactive; · = no result shown. This is a sample that favours compounds with a hit; in the whole collection about 12% have one here.
SMILES,WT yeast gro inh,Lmaj promast,ABCB1 inh,ABCG2 inh,RAM network inh
O=C(NCc1cccc(Cl)c1)c1ccc(S(=O)(=O)Nc2cccc(C(F)(F)F)c2)cc1,–,64,–,–,–
Clc1ccc(OCc2nnc(-c3ccccc3Br)o2)cc1,–,–,–,–,–
Cc1nn(C)c(Oc2ccccc2)c1CCNS(=O)(=O)c1ccccc1,–,–,–,–,–
COc1ccccc1NS(=O)(=O)c1cc(NC(=O)/C=C/c2cccs2)ccc1N1CCOCC1,–,99,–,–,–
Cc1ccc(Sc2ccc(NC(=O)CCl)cc2)c(C)c1,64,97,–,–,–
CCOC(=O)C1CCCN(CCC(C)c2ccccc2)C1 (configuration not stated),–,78,–,–,–
CCOc1cc(C)c(Cl)cc1S(=O)(=O)n1ccnc1,–,91.6,–,–,–
N#Cc1c(Nc2ccccc2)sc(C(=O)c2ccccc2)c1N,–,–,–,–,–
COCCN(C(=S)Nc1ccccc1OC)C(C)c1cccs1 (configuration not stated),–,–,–,–,–
O=C(CCCSc1nc2ccccc2[nH]1)Nc1nnc(C2CC2)s1,–,–,–,–,–
COc1ccc(NC(=O)COc2ccc(CNCCCN3CCOCC3)cc2OC)cc1,–,–,–,–,–
CCOCc1c(C(=O)NC2=Nc3ccccc3NC(CC)=C2C(=O)OCC)oc2ccccc12,–,–,–,–,10
Cc1onc(-c2c(F)cccc2Cl)c1C(=O)OCc1cnc(Cl)s1,–,–,–,–,–
CCN(C(=O)CSc1nc2cc(C(F)(F)F)ccc2n1Cc1ccccc1)C1CCS(=O)(=O)C1 (configuration not stated),–,98,–,–,–
O=C(NCCOCc1ccccc1)C(c1ccccc1)c1ccccc1,–,–,–,–,–
CCOc1ccc(C(=O)Nc2cc(-c3nc4ccccc4[nH]3)ccc2Cl)cc1[N+](=O)[O-],–,95.6,–,–,–
COCCCn1c(SCC(=O)NC2CCCCC2)nnc1-c1ccncc1,–,–,–,–,–
COc1cc(CN(C(=S)NCC(=O)NC2CC2)C2CCCC2)cc(OC)c1OC,–,–,–,–,–
Cc1cccc(CCNC(=O)CCc2nnc(CCc3ccccc3)o2)n1,–,–,–,–,–
CN(C)/C=C/C(=O)c1ncc(C(F)(F)F)cc1Cl,–,–,–,–,–
S=C(NCc1ccc(Cl)cc1)NC1CCN(Cc2ccccc2)CC1,–,80,–,–,–
O=C(c1ccccc1)N1CCN(C(=S)NCc2ccco2)CC1,–,–,–,–,–
CC1CC1C(=O)Nc1ccc(-c2ccccc2)cc1 (configuration not stated),–,51,–,–,–
CCCCNCCCOc1ccc(C)cc1Br,–,90.3,–,–,–
Cc1csc(NC(=O)CSc2nnc(NC(=O)COc3ccccc3)s2)n1,–,51.2,–,–,–
SMILES,WT yeast gro inh,Lmaj promast,ABCB1 inh,ABCG2 inh,RAM network inh
CC(C)(C)c1ccc(CN2N=Nc3ccccc3S2(=O)=O)cc1,–,101,–,–,–
COC(=O)C1=C(C)N=C2SC(C#N)=C(N)N2C1c1ccc(OCc2ccccc2)cc1 (configuration not stated),–,98,–,–,–
Cc1csc(NC(=O)CSc2nnc(-c3ccccn3)n2-c2ccc(C)c(C)c2)n1,–,68.5,–,–,–
COc1ccc2nc(NC(=O)c3cccc(S(=O)(=O)N4CCOCC4)c3)sc2c1,–,–,–,–,–
Cc1ccc(NC(=O)CSc2ncccc2C(=O)Oc2cccc([N+](=O)[O-])c2)cc1Cl,–,70,–,–,–
CCN(CC)CCNc1c2c(c(C#N)c3nc4ccccc4n13)CCCC2,–,95.5,–,–,–
COc1ccc(-c2[nH]ncc2-c2ccc(Cl)cc2)c(O)c1,–,–,–,–,–
COc1ccc(-c2nn(-c3ccccc3)cc2CO)cc1,–,–,–,–,–
O=C(O)C(O)C(O)c1nc2ccccc2[nH]1 (configuration not stated),–,–,–,–,–
Cc1ccc(C)c2[nH]c(=O)c(C(c3nnnn3Cc3ccccc3)N3CCc4ccccc4C3)cc12 (configuration not stated),–,73.4,–,–,–
CCOC(=O)C1C(c2ccc(O)c(OC)c2)NC(=S)NC1(O)C(F)(F)F (configuration not stated),–,–,–,–,–
CN(Cc1cn(-c2ccccc2)nc1-c1ccc(Cl)cc1)C(=O)CCC(=O)O,–,–,–,–,–
c1ccc(OCCN2CCN(Cc3nc(-c4ccc5c(c4)OCO5)no3)CC2)cc1,–,68,–,–,–
Cc1ncc(C[n+]2csc(CCOC(=O)CC34CC5CC(CC(C5)C3)C4)c2C)c(N)n1,–,–,–,–,–
Cc1ccc(S(=O)(=O)Nc2ccccc2CNc2ncc(Br)cc2Br)cc1,–,100,–,–,–
N#CC1=C(N)Oc2cc3ccccc3cc2C1c1cccnc1 (configuration not stated),–,85,–,–,–
Cn1c(=O)[nH]c(=O)c2c1nc(N1CCNCC1)n2Cc1cccc2ccccc12,–,82.7,–,–,–
CCOc1ccc(NC(=S)N/N=C(\C)Cc2ccc(OC)cc2)cc1,–,61.9,–,–,–
Cc1ccsc1C(=O)N1CCCC(CCC(=O)N2CCN(c3ccccn3)CC2)C1 (configuration not stated),–,–,–,–,–
COc1cc(NC(=O)C/C(C)=N/NC(=O)C(OC)c2ccccc2)c(OC)cc1Cl (configuration not stated),–,–,–,–,–
Cn1cc(CN(CCO)Cc2cccs2)c(-c2ccccc2F)n1,–,–,–,–,–
Cc1ccc(OC(C)C(=O)N=Nc2c(O)[nH]c3ccc([N+](=O)[O-])cc23)cc1 (configuration not stated),–,–,–,–,–
CC(C)(C)C(=O)Nc1nnc(SCC(=O)NCc2ccco2)s1,–,–,–,–,–
O=C(c1ccco1)N1CCCN(Cc2nc(-c3ccc4c(c3)OCO4)no2)CC1,–,–,–,–,–
O=C(NCCCN1CCOCC1)c1ccc(CSCc2cccc(Cl)c2)o1,–,71,–,–,–
COc1ccc(/C=C2\C(=O)N(Cc3ccc(F)cc3)CC(=O)N2Cc2ccccc2)cc1,–,95,–,–,–
COc1cc(C(=S)N2CCCC2)cc(Cl)c1OCC(=O)Nc1ccc(C)cc1C,–,–,–,–,–
CCCCNS(=O)(=O)c1ccc2nc(-c3cccnc3)cc(C(=O)NCCCOCC)c2c1,–,–,–,–,–
O=C(COC(=O)/C=C/c1ccc(Br)o1)NCCCN1CCCC1=O,–,–,–,–,–

# Assay outcomes (PubChem)
